Results reported in ChEMBL document CHEMBL1777764, “Synthesis and evaluation of 1-(1H-indol-3-yl)ethanamine derivatives as new antibacterial agents” (Bioorg Med Chem, 2011).

Tests used:
Streptococcus pneumoniae [1] = experiment: Antibacterial activity against Streptococcus pneumoniae ATCC 6303 after 18 hrs by broth microdilution method; type: functional; settings: ATCC 6303, 18 h
How it was run: (§1)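 MIC by broth microdilution per ISO 20776-1:2006 and CLSI M07-A8. Inoculum 10^6 cfu/ml in Mueller-Hinton broth […]. Compound serially diluted, final 2 to 128 ug/ml, duplicate rows, no-drug growth control. Read after 18 h at 37 °C as lowest concentration fully inhibiting visible growth. At least two experiments.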

[2] = system: Staphylococcus epidermidis; experiment: Antibacterial activity against Staphylococcus epidermidis ATCC 12228 after 18 hrs by broth microdilution method; type: functional; settings: ATCC 12228, 18 h
How it was run: (§2)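 MIC by broth microdilution per ISO 20776-1:2006 and CLSI M07-A8. Inoculum 10^6 cfu/ml in Mueller-Hinton broth with compound serially diluted, final concentrations 2 to 128 ug/ml, duplicate rows, no-drug growth control. Incubation 18 h at 37 °C. MIC taken as lowest concentration giving complete inhibition of visible growth. Each compound tested at least twice.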

Streptococcus agalactiae = experiment: Antibacterial activity against Streptococcus agalactiae ATCC 12400 after 18 hrs by broth microdilution method; type: functional; settings: ATCC 12400, 18 h
How it was run: (§3)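 Broth microdilution following ISO 20776-1:2006 and CLSI M07-A8, in Mueller-Hinton broth. Inoculum was 10^6 cfu/ml, with compound serial dilutions spanning 2 to 128 ug/ml and a compound-free growth control well. Plates were incubated 18 h at 37 °C. MIC was the lowest concentration giving complete inhibition of visible growth. Each compound was tested at least twice.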

[3] = system: Staphylococcus epidermidis; experiment: Antibacterial activity against Staphylococcus epidermidis CIP 81.55 after 18 hrs by broth microdilution method; type: functional; settings: CIP 81.55, 18 h; how it was run: as §2
KB [4] = experiment: Cytotoxicity against human KB cells at 10 uM; type: cell-based
Staphylococcus aureus [5] = experiment: Antibacterial activity against Staphylococcus aureus CIP 65.6 after 18 hrs by broth microdilution method; type: functional; settings: CIP 65.6, 18 h; how it was run: as §2
Staphylococcus aureus [6] = experiment: Antibacterial activity against Staphylococcus aureus ATCC 9144 after 18 hrs by broth microdilution method; type: functional; settings: ATCC 9144, 18 h; how it was run: as §2
Serratia marcescens = experiment: microbe, parasite or virus in culture; settings: CIP 103551, 18 h
Escherichia coli = experiment: Antibacterial activity against Escherichia coli ATCC 25922 after 18 hrs by broth microdilution method; type: functional; settings: ATCC 25922, 18 h; how it was run: as §3
Pseudomonas aeruginosa = experiment: microbe, parasite or virus in culture; settings: CIP 5933, 18 h
Streptococcus pneumoniae [7] = experiment: Antibacterial activity against Streptococcus pneumoniae ATCC 49619 after 18 hrs by broth microdilution method; type: functional; settings: ATCC 49619, 18 h; how it was run: as §1
HCT-116 [8] = experiment: Cytotoxicity against human HCT116 cells at 1 uM; type: cell-based; settings: hct-116, 1 µM
KB [9] = experiment: Cytotoxicity against human KB cells at 1 uM; type: cell-based
[10] = system: Staphylococcus epidermidis; experiment: Antibacterial activity against Staphylococcus epidermidis CIP 103627 after 18 hrs by broth microdilution method; type: functional; settings: CIP 103627, 18 h; how it was run: as §2
Acinetobacter baumannii = experiment: microbe, parasite or virus in culture; settings: ATCC 19606 = CIP 70.34 = JCM 6841, 18 h
Enterococcus faecium = experiment: Antibacterial activity against Enterococcus faecium CIP 54.32 after 18 hrs by broth microdilution method; type: functional; settings: CIP 54.32, 18 h; how it was run: as §3
Staphylococcus aureus [11] = experiment: Antibacterial activity against Staphylococcus aureus ATCC 25923 after 18 hrs by broth microdilution method; type: functional; settings: ATCC 25923, 18 h; how it was run: as §2
Staphylococcus aureus [12] = experiment: Antibacterial activity against Staphylococcus aureus ATCC 29213 after 18 hrs by broth microdilution method; type: functional; settings: ATCC 29213, 18 h; how it was run: as §2
Klebsiella pneumoniae = experiment: microbe, parasite or virus in culture; settings: ATCC 35657, 18 h
Staphylococcus aureus [13] = experiment: Antibacterial activity against methicillin-resistant Staphylococcus aureus CIP 65.25 after 18 hrs by broth microdilution method; type: functional; settings: CIP 65.25, 18 h; how it was run: as §3
Staphylococcus aureus [14] = experiment: Antibacterial activity against methicillin-resistant Staphylococcus aureus ATCC 33592 after 18 hrs by broth microdilution method; type: functional; settings: ATCC 33592, 18 h; how it was run: as §3
Staphylococcus aureus [15] = experiment: Antibacterial activity against Staphylococcus aureus CIP 103428 after 18 hrs by broth microdilution method; type: functional; settings: CIP 103428, 18 h; how it was run: as §2
Haemophilus influenzae = experiment: Antibacterial activity against Haemophilus influenzae ATCC 49766 after 18 hrs by broth microdilution method; type: functional; settings: ATCC 49766, 18 h
How it was run: as §3, with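 “broth […].” for “broth.”, “read after” for “incubated”, “with no” for “giving complete inhibition of”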

Streptococcus pyogenes = experiment: Antibacterial activity against Streptococcus pyogenes CIP 104226 after 18 hrs by broth microdilution method; type: functional; settings: CIP 104226, 18 h; how it was run: as §3
Staphylococcus aureus [16] = experiment: Antibacterial activity against Staphylococcus aureus ATCC 6538 after 18 hrs by broth microdilution method; type: functional; settings: ATCC 6538, 18 h; how it was run: as §2
Enterococcus faecalis = experiment: Antibacterial activity against Enterococcus faecalis ATCC 29212 after 18 hrs by broth microdilution method; type: functional; settings: ATCC 29212, 18 h; how it was run: as §3
Staphylococcus aureus [17] = experiment: Antibacterial activity against vancomycin intermediate Staphylococcus aureus […] after 18 hrs by broth microdilution method; type: functional; how it was run: as §3
MRC5 [18] = experiment: Cytotoxicity against human MRC5 cells at 10 uM; type: cell-based; settings: mrc5, 10 µM
Streptococcus mitis = experiment: Antibacterial activity against Streptococcus mitis CIP 103335 after 18 hrs by broth microdilution method; type: functional; settings: CIP 103335, 18 h
How it was run: as §3, with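 “broth […].” for “broth.”, “read after” for “incubated”, “with no” for “giving complete inhibition of”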

Enterobacter cloacae = experiment: microbe, parasite or virus in culture; settings: ATCC 13047, 18 h
MRC5 [19] = experiment: Cytotoxicity against human MRC5 cells at 1 uM; type: cell-based; settings: mrc5, 1 µM
HCT-116 [20] = experiment: Cytotoxicity against human HCT116 cells at 10 uM; type: cell-based; settings: hct-116, 10 µM

| SMILES | MIC (Streptococcus pneumoniae [1]) | MIC [2] | MIC (Streptococcus agalactiae) | MIC [3] | Activity (KB [4]) | MIC (Staphylococcus aureus [5]) | MIC (Staphylococcus aureus [6]) | MIC (Serratia marcescens) | MIC (Escherichia coli) | MIC (Pseudomonas aeruginosa) | MIC (Streptococcus pneumoniae [7]) | Activity (HCT-116 [8]) | Activity (KB [9]) | MIC [10] | MIC (Acinetobacter baumannii) | MIC (Enterococcus faecium) | MIC (Staphylococcus aureus [11]) | MIC (Staphylococcus aureus [12]) | MIC (Klebsiella pneumoniae) | MIC (Staphylococcus aureus [13]) | also measured |
| --- | --- | --- | --- | --- | --- | --- | --- | --- | --- | --- | --- | --- | --- | --- | --- | --- | --- | --- | --- | --- | --- |
| Cl.Cl.NCC(NO)c1c[nH]c2ccc(F)cc12 (stereo unspecified) | 64 µg/mL | 8 µg/mL | 32 µg/mL | 8 µg/mL | Non-toxic | 8 µg/mL | 8 µg/mL | 32 µg/mL | 32 µg/mL | 32 µg/mL | 64 µg/mL | Non-toxic | Non-toxic | 8 µg/mL | 32 µg/mL | 64 µg/mL | 8 µg/mL | 8 µg/mL | 32 µg/mL | 16 µg/mL | MIC (Staphylococcus aureus [14]): 16 µg/mL; MIC (Staphylococcus aureus [15]): 8 µg/mL; MIC (Haemophilus influenzae): > 128 µg/mL; MIC (Streptococcus pyogenes): 32 µg/mL; MIC (Staphylococcus aureus [16]): 8 µg/mL; MIC (Enterococcus faecalis): 64 µg/mL; MIC (Staphylococcus aureus [17]): 8 µg/mL; Activity (MRC5 [18]): Non-toxic; MIC (Streptococcus mitis): 32 µg/mL; MIC (Enterobacter cloacae): 32 µg/mL; Activity (MRC5 [19]): Non-toxic; Activity (HCT-116 [20]): Non-toxic |
| Cl.Cl.Cl.NCC(NO)c1c[nH]c2ccc(Cl)cc12 (stereo unspecified) | 64 µg/mL | 16 µg/mL | 128 µg/mL | 16 µg/mL | Non-toxic | 16 µg/mL | 16 µg/mL | 128 µg/mL | 64 µg/mL | 128 µg/mL | 64 µg/mL | Non-toxic | Non-toxic | 16 µg/mL | 128 µg/mL | > 128 µg/mL | 16 µg/mL | 16 µg/mL | 128 µg/mL | 16 µg/mL | MIC (Staphylococcus aureus [14]): 16 µg/mL; MIC (Staphylococcus aureus [15]): 16 µg/mL; MIC (Haemophilus influenzae): 128 µg/mL; MIC (Streptococcus pyogenes): 128 µg/mL; MIC (Staphylococcus aureus [16]): 16 µg/mL; MIC (Enterococcus faecalis): > 128 µg/mL; MIC (Staphylococcus aureus [17]): 16 µg/mL; Activity (MRC5 [18]): Non-toxic; MIC (Streptococcus mitis): 128 µg/mL; MIC (Enterobacter cloacae): 128 µg/mL; Activity (MRC5 [19]): Non-toxic; Activity (HCT-116 [20]): Non-toxic |
| Cl.Cl.Cl.NCC(NO)c1c[nH]c2cc(Cl)ccc12 (stereo unspecified) | 64 µg/mL | 16 µg/mL | 64 µg/mL | 16 µg/mL | Non-toxic | 16 µg/mL | 16 µg/mL | 64 µg/mL | 32 µg/mL | 64 µg/mL | 64 µg/mL | Non-toxic | Non-toxic | 16 µg/mL | 64 µg/mL | 128 µg/mL | 16 µg/mL | 16 µg/mL | 64 µg/mL | 16 µg/mL | MIC (Staphylococcus aureus [14]): 16 µg/mL; MIC (Staphylococcus aureus [15]): 16 µg/mL; MIC (Haemophilus influenzae): 128 µg/mL; MIC (Streptococcus pyogenes): 64 µg/mL; MIC (Staphylococcus aureus [16]): 16 µg/mL; MIC (Enterococcus faecalis): 128 µg/mL; MIC (Staphylococcus aureus [17]): 16 µg/mL; Activity (MRC5 [18]): Non-toxic; MIC (Streptococcus mitis): 64 µg/mL; MIC (Enterobacter cloacae): 64 µg/mL; Activity (MRC5 [19]): Non-toxic; Activity (HCT-116 [20]): Non-toxic |
